Source: ChEMBL document CHEMBL4004830 (J Med Chem, 2017)

Assays:
[1] = Growth inhibition of human MRC5 cells after 72 hrs by resazurin or MTT assay; assay type: cell-based
MV4-11 [2] = assay: Cell cycle arrest in human MV4-11 cells assessed as accumulation at sub-G1 phase at 5 times GI50 after 24 hrs by propidium iodide staining based flow cytometry (reference value: 0.91%); assay type: functional
Procedure, shortened: (§1)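 MV4-11 cells were treated with increasing concentrations for 24 h. Cells were then harvested, fixed and stained with propidium iodide before flow cytometric cell cycle analysis.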

MV4-11 [3] = assay: Cell cycle arrest in human MV4-11 cells assessed as accumulation at sub-G1 phase at GI50 after 24 hrs by propidium iodide staining based flow cytometry (reference value: 0.91%); assay type: functional; procedure, shortened: as §1
MOLM-13 = assay: Growth inhibition of human MOLM13 cells after 72 hrs by resazurin or MTT assay; assay type: functional; conditions: MOLM-13, 72 h
[4] = Growth inhibition of human M249 cells after 72 hrs by resazurin or MTT assay; assay type: functional; conditions: M249, 72 h
MCF7 = assay: Growth inhibition of human MCF7 cells after 72 hrs by resazurin or MTT assay; assay type: functional; conditions: MCF7, 72 h
[5] = Growth inhibition of nontransformed human BPH1 cells after 72 hrs by resazurin or MTT assay; assay type: cell-based; conditions: BPH-1 cells (nontransformed)
NB-4 = assay: Growth inhibition of human NB4 cells after 72 hrs by resazurin or MTT assay; assay type: functional; conditions: NB-4, 72 h
MV4-11 [6] = assay: Cell cycle arrest in human MV4-11 cells assessed as accumulation at G1 phase at GI50 after 24 hrs by propidium iodide staining based flow cytometry (reference value: 58.99%); assay type: functional; procedure, shortened: as §1
MV4-11 [7] = assay: Cell cycle arrest in human MV4-11 cells assessed as accumulation at S phase at GI50 after 24 hrs by propidium iodide staining based flow cytometry (reference value: 21.97%); assay type: functional; procedure, shortened: as §1
[8] = Growth inhibition of human M229 cells after 72 hrs by resazurin or MTT assay; assay type: functional; conditions: M229, 72 h
MV4-11 [9] = assay: Cell cycle arrest in human MV4-11 cells assessed as accumulation at G2/M phase at GI50 after 24 hrs by propidium iodide staining based flow cytometry (reference value: 18.11%); assay type: functional; procedure, shortened: as §1
MV4-11 [10] = assay: Cell cycle arrest in human MV4-11 cells assessed as accumulation at G2/M phase at 10 times GI50 after 24 hrs by propidium iodide staining based flow cytometry (reference value: 18.11%); assay type: functional; procedure, shortened: as §1
LNCaP C4-2B = assay: Growth inhibition of human C4-2B cells after 72 hrs by resazurin or MTT assay; assay type: functional
MV4-11 [11] = assay: Induction of apoptosis in human MV4-11 cells assessed as viable cells at 10 times GI50 after 24 hrs by annexin V/propidium iodide staining based flow cytometry (reference value: 93.05%); assay type: functional
MDA-MB-468 = assay: Growth inhibition of human MDA-MB-468 cells after 72 hrs by resazurin or MTT assay; assay type: functional; conditions: MDA-MB-468, 72 h
MV4-11 [12] = assay: Cell cycle arrest in human MV4-11 cells assessed as accumulation at S phase at 5 times GI50 after 24 hrs by propidium iodide staining based flow cytometry (reference value: 21.97%); assay type: functional; procedure, shortened: as §1
MV4-11 [13] = assay: Induction of apoptosis in human MV4-11 cells assessed as viable cells at GI50 after 24 hrs by annexin V/propidium iodide staining based flow cytometry (reference value: 93.05%); assay type: functional
MV4-11 [14] = assay: Induction of apoptosis in human MV4-11 cells assessed as necrotic cells at GI50 after 24 hrs by annexin V/propidium iodide staining based flow cytometry (reference value: 0.06%); assay type: functional
MDA-MB-453 = assay: Growth inhibition of human MDA-MB-453 cells after 72 hrs by MTT assay; assay type: functional; conditions: MDA-MB-453, 72 h
Procedure, shortened: (§2)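 72 h antiproliferation assay, resazurin read-out for MV4-11 and MTT read-out for MDA-MB-453; values from at least two replicates.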

MV4-11 [15] = assay: Growth inhibition of human MV4-11 cells after 72 hrs by resazurin assay; assay type: functional; conditions: MV4-11, 72 h; procedure, shortened: as §2
A2780 = assay: Growth inhibition of human A2780 cells after 72 hrs by resazurin or MTT assay; assay type: functional; conditions: A2780, 72 h
PC-3 = assay: Growth inhibition of human PC3 cells after 72 hrs by resazurin or MTT assay; assay type: functional; conditions: PC-3, 72 h
MV4-11 [16] = assay: Cell cycle arrest in human MV4-11 cells assessed as accumulation at G2/M phase at 5 times GI50 after 24 hrs by propidium iodide staining based flow cytometry (reference value: 18.11%); assay type: functional; procedure, shortened: as §1
MV4-11 [17] = assay: Induction of apoptosis in human MV4-11 cells assessed as viable cells at 5 times GI50 after 24 hrs by annexin V/propidium iodide staining based flow cytometry (reference value: 93.05%); assay type: functional
MV4-11 [18] = assay: Cell cycle arrest in human MV4-11 cells assessed as accumulation at G1 phase at 5 times GI50 after 24 hrs by propidium iodide staining based flow cytometry (reference value: 58.99%); assay type: functional; procedure, shortened: as §1
MV4-11 [19] = assay: Induction of apoptosis in human MV4-11 cells assessed as early apoptotic cells at 10 times GI50 after 24 hrs by annexin V/propidium iodide staining based flow cytometry (reference value: 2.01%); assay type: functional
MV4-11 [20] = assay: Cell cycle arrest in human MV4-11 cells assessed as accumulation at sub-G1 phase at 10 times GI50 after 24 hrs by propidium iodide staining based flow cytometry (reference value: 0.91%); assay type: functional; procedure, shortened: as §1
MV4-11 [21] = assay: Induction of apoptosis in human MV4-11 cells assessed as late apoptotic cells at GI50 after 24 hrs by annexin V/propidium iodide staining based flow cytometry (reference value: 4.87%); assay type: functional
MV4-11 [22] = assay: Cell cycle arrest in human MV4-11 cells assessed as accumulation at S phase at 10 times GI50 after 24 hrs by propidium iodide staining based flow cytometry (reference value: 21.97%); assay type: functional; procedure, shortened: as §1
MV4-11 [23] = assay: Induction of apoptosis in human MV4-11 cells assessed as necrotic cells at 10 times GI50 after 24 hrs by annexin V/propidium iodide staining based flow cytometry (reference value: 0.06%); assay type: functional
DU-145 = assay: Growth inhibition of human DU145 cells after 72 hrs by resazurin or MTT assay; assay type: functional; conditions: DU-145, 72 h
[24] = Growth inhibition of human M238 cells after 72 hrs by resazurin or MTT assay; assay type: functional; conditions: M238, 72 h
MV4-11 [25] = assay: Induction of apoptosis in human MV4-11 cells assessed as early apoptotic cells at GI50 after 24 hrs by annexin V/propidium iodide staining based flow cytometry (reference value: 2.01%); assay type: functional
MV4-11 [26] = assay: Cell cycle arrest in human MV4-11 cells assessed as accumulation at G1 phase at 10 times GI50 after 24 hrs by propidium iodide staining based flow cytometry (reference value: 58.99%); assay type: functional; procedure, shortened: as §1
[27] = Growth inhibition of human M249R cells after 72 hrs by resazurin or MTT assay; assay type: functional; conditions: M249, 72 h
MV4-11 [28] = assay: Induction of apoptosis in human MV4-11 cells assessed as necrotic cells at 5 times GI50 after 24 hrs by annexin V/propidium iodide staining based flow cytometry (reference value: 0.06%); assay type: functional
MV4-11 [29] = assay: Induction of apoptosis in human MV4-11 cells assessed as early apoptotic cells at 5 times GI50 after 24 hrs by annexin V/propidium iodide staining based flow cytometry (reference value: 2.01%); assay type: functional
MV4-11 [30] = assay: Induction of apoptosis in human MV4-11 cells assessed as late apoptotic cells at 5 times GI50 after 24 hrs by annexin V/propidium iodide staining based flow cytometry (reference value: 4.87%); assay type: functional

| SMILES | GI50 at 72 h [1] [µM] | Activity (MV4-11 [2]) [%] | Activity (MV4-11 [3]) [%] | GI50 (MOLM-13) [nM] | GI50 [4] [nM] | GI50 (MCF7) [nM] | GI50 at 72 h [5] [µM] | GI50 (NB-4) [nM] | Activity (MV4-11 [6]) [%] | Activity (MV4-11 [7]) [%] | GI50 [8] [nM] | Activity (MV4-11 [9]) [%] | Activity (MV4-11 [10]) [%] | GI50 (LNCaP C4-2B) [µM] | Activity (MV4-11 [11]) [%] | GI50 (MDA-MB-468) [µM] | Activity (MV4-11 [12]) [%] | Activity (MV4-11 [13]) [%] | Activity (MV4-11 [14]) [%] | GI50 (MDA-MB-453) [nM] | other results |
| --- | --- | --- | --- | --- | --- | --- | --- | --- | --- | --- | --- | --- | --- | --- | --- | --- | --- | --- | --- | --- | --- |
| Cc1nc(NC2CCCC2)sc1-c1ccnc(Nc2ccc(N3CCOCC3)cn2)n1 | > 10 | 4.09 | 3.43 | 385 | 82 | 1890 | > 10 | 681 | 63.57 | 17.77 | 150 | 15.3 | 5.75 | > 10 | 89.53 | > 10 | 13.85 | 92.71 | 0.06 | 3680 | GI50 (MV4-11 [15]): 209 nM; GI50 (A2780): 58 nM; GI50 (PC-3): 150 nM; Activity (MV4-11 [16]): 10.91%; Activity (MV4-11 [17]): 90.43%; Activity (MV4-11 [18]): 71.66%; Activity (MV4-11 [19]): 2.83%; Activity (MV4-11 [20]): 2.6%; Activity (MV4-11 [21]): 4.9%; Activity (MV4-11 [22]): 10.53%; Activity (MV4-11 [23]): 0.35%; GI50 (DU-145): > 10 µM; GI50 [24]: 2200 nM; Activity (MV4-11 [25]): 2.33%; Activity (MV4-11 [26]): 81.18%; GI50 [27]: 38 nM; Activity (MV4-11 [28]): 0.16%; Activity (MV4-11 [29]): 2.37%; Activity (MV4-11 [30]): 7.03% |
| CC(=O)c1c(C)c2cnc(Nc3ccc(N4CCNCC4)cn3)nc2n(C2CCCC2)c1=O [PALBOCICLIB] | > 10 | 1.81 | 1.32 | 62 | 1990 | 557 | 7.44 | 66 | 75.13 | 12.18 | 1220 | 11.49 | 4.12 | 4.15 | 89.91 | 5.96 | 5.07 | 90.99 | 0.17 | 326 | GI50 (MV4-11 [15]): 50 nM; GI50 (A2780): 32 nM; GI50 (PC-3): 71 nM; Activity (MV4-11 [16]): 4.13%; Activity (MV4-11 [17]): 90.49%; Activity (MV4-11 [18]): 88.99%; Activity (MV4-11 [19]): 2.31%; Activity (MV4-11 [20]): 1.72%; Activity (MV4-11 [21]): 6.28%; Activity (MV4-11 [22]): 4.67%; Activity (MV4-11 [23]): 0.12%; GI50 (DU-145): 5.79 µM; GI50 [24]: 1970 nM; Activity (MV4-11 [25]): 2.54%; Activity (MV4-11 [26]): 89.5%; GI50 [27]: 2960 nM; Activity (MV4-11 [28]): 0.21%; Activity (MV4-11 [29]): 2.14%; Activity (MV4-11 [30]): 7.16% |
